pIC50, pKi: −log10 of the molar value. The source made the active and inactive calls. The calls are words filed in the database; no cut-off is given here.
How the values were obtained:
[1] = target: T1, Protein kinase C theta type (Homo sapiens, UniProt Q04759); assay: Inhibition of human PKCtheta in presence of ATP by cellular assay
[2] = target: T1, Protein kinase C theta type; assay: Inhibition of human PKCtheta assessed as inhibition constant in presence of ATP
HCT-116 [3] = assay: Antitumor activity against human HCT-116 cells xenografted in nude mouse assessed as reduction in PKCalpha phosphorylation at S569 residue at 15 to 150 mg/kg/day administered via pump for 18 hrs by Reverse-Phase protein array analysis; format: functional, organism-based; details: dose 15-150 mg/kg/day
Panc1005 = assay: Antiproliferative activity against human Panc1005 cells assessed as inhibition of cell proliferation incubated for 3 days by CellTiter-Glo Luminescent Cell Viability Assay; format: functional, cell-based; details: Panc1005, 72 h
Summary of the method: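 Cells of each line were plated in 384-well plates on day 1 and exposed to compound from day 2 for 3 days. On day 5 all medium was aspirated. Viable cell number was read by CellTiter-Glo luminescence, which quantifies cellular ATP.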

MDA-MB-157 = assay: Antiproliferative activity against human MDA-MB-157 cells assessed as inhibition of cell proliferation incubated for 3 days by CellTiter-Glo Luminescent Cell Viability Assay; format: functional, cell-based; details: MDA-MB-157, 72 h
Summary of the method: (§1)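 Cancer cell lines seeded in 384-well plates on day 1; compound added on day 2 and left for 3 days. On day 5 all medium was aspirated, and viable cells were quantified by CellTiter-Glo luminescence, which measures cellular ATP. Dose-dependent effects on proliferation were determined.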

MIA PaCa-2 = assay: Antiproliferative activity against human MIA PaCa-2 cells assessed as inhibition of cell proliferation incubated for 3 days by CellTiter-Glo Luminescent Cell Viability Assay; format: functional, cell-based; details: MIA PaCa-2, 72 h
Summary of the method: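 Cancer cell lines seeded in 384-well plates on day 1; compound added on day 2 and incubated 3 days. On day 5 media aspirated and viable cells quantified by ATP content using CellTiter-Glo luminescence; dose-dependent proliferation effects determined.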

NCI-H1650 = assay: Inhibition of anchorage independent cell growth in human NCI-H1650 cells incubated for 6 days by Alamar blue reagent based fluorescence plate reader analysis; format: functional; details: NCI-H1650, 144 h
Calu-1 = assay: Antiproliferative activity against human Calu-1 cells assessed as inhibition of cell proliferation incubated for 3 days by CellTiter-Glo Luminescent Cell Viability Assay; format: functional, cell-based; details: Calu-1, 72 h; summary of the method: as §1
[4] = target: T2, Receptor-type tyrosine-protein kinase FLT3 (Homo sapiens, UniProt P36888); assay: Inhibition of human FLT3 assessed as inhibition constant in presence of ATP
T2 sequence (P36888 whole entry): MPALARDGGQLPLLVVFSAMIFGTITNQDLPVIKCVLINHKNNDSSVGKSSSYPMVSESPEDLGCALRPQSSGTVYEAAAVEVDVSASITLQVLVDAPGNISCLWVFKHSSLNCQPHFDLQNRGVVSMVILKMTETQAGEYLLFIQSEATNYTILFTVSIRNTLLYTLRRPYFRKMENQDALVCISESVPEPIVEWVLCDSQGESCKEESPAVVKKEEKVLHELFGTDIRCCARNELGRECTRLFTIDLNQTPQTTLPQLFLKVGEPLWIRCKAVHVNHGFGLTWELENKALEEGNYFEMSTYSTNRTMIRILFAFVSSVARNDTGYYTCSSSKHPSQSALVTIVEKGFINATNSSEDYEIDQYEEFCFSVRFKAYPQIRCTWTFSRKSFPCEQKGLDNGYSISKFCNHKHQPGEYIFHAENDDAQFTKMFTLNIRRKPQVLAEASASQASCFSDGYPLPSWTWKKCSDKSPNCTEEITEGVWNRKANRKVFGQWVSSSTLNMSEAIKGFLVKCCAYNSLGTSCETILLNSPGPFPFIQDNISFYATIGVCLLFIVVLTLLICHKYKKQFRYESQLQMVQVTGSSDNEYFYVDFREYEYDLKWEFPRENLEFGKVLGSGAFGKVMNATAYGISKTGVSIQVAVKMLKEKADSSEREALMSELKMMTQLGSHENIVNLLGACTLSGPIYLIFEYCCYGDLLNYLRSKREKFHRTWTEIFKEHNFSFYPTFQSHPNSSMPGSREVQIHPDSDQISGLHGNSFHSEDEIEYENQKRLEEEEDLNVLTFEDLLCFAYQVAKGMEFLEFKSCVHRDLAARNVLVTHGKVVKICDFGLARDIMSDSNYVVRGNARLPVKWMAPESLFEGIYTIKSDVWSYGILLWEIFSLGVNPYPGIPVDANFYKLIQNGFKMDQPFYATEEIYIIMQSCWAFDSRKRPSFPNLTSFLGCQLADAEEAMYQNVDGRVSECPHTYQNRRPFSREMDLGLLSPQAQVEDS

HCT-116 [5] = assay: Antitumor activity against human HCT-116 cells xenografted in nude mouse assessed as tumor growth inhibition at 0.12 mg/kg administered via pump for 9 days relative to control; format: functional; details: HCT-116, 216 h, time 9 day, read-out: TGI
[6] = target: Tyrosine-protein kinase Fyn (Homo sapiens, UniProt P06241); assay: Inhibition of human FYN in presence of ATP
Chain of Tyrosine-protein kinase Fyn (P06241 whole entry): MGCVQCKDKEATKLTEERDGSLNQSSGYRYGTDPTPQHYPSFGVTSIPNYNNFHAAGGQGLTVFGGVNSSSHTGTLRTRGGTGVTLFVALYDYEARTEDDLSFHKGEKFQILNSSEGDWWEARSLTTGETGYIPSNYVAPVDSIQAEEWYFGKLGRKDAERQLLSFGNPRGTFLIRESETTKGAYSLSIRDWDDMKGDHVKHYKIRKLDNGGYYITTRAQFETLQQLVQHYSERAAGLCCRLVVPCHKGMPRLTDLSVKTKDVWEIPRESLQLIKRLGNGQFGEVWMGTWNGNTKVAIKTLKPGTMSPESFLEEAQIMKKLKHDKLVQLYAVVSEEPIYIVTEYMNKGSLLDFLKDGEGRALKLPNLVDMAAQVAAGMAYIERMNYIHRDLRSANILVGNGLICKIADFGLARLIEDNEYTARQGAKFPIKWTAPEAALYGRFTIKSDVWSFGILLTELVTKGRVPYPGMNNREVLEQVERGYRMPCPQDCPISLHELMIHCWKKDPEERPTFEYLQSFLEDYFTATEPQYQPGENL

DLD-1 = assay: Antiproliferative activity against human DLD-1 cells assessed as inhibition of cell proliferation incubated for 3 days by CellTiter-Glo Luminescent Cell Viability Assay; format: functional, cell-based; details: DLD-1, 72 h; summary of the method: as §1
Caco-2 = assay: Antiproliferative activity against human Caco-2 cells assessed as inhibition of cell proliferation incubated for 3 days by CellTiter-Glo Luminescent Cell Viability Assay; format: functional, cell-based; details: Caco-2, 72 h; summary of the method: as §1
HCC827 = assay: Inhibition of anchorage independent cell growth in human HCC827 cells incubated for 6 days by Alamar blue reagent based fluorescence plate reader analysis; format: functional; details: HCC827, 144 h
[7] = target: T1, Protein kinase C theta type; assay: Inhibition of human PKCtheta in presence of ATP
[8] = target: Ribosomal protein S6 kinase alpha-2 (Homo sapiens, UniProt Q15349); assay: Inhibition of human RSK3 in presence of ATP by cellular assay
Chain of Ribosomal protein S6 kinase alpha-2 (Q15349 whole entry): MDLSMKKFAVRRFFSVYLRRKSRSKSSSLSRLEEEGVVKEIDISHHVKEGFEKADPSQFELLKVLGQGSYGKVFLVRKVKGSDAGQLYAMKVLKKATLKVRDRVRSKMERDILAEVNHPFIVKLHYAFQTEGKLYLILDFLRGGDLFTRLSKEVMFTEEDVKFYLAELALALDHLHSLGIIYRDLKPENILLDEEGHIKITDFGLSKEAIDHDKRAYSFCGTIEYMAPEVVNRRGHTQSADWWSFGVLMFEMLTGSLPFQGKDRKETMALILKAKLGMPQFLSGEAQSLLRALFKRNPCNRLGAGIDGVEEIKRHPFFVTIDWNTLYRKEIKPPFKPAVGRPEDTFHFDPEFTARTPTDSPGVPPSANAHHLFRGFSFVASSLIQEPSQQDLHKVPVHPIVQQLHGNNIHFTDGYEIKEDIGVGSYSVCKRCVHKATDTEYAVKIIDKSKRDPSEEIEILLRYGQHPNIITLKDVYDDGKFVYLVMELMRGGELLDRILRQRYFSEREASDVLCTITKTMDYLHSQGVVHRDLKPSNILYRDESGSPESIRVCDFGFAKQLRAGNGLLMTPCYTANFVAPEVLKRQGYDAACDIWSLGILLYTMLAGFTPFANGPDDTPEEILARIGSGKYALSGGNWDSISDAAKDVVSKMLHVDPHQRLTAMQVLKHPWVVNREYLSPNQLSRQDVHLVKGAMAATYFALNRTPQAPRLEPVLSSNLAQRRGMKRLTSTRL

[9] = target: T2, Receptor-type tyrosine-protein kinase FLT3; assay: Inhibition of human FLT3 in presence of ATP
NCI-H1666 = assay: Inhibition of anchorage independent cell growth in human NCI-H1666 cells incubated for 6 days by Alamar blue reagent based fluorescence plate reader analysis; format: functional; details: NCI-H1666, 144 h
[10] = target: Serine/threonine-protein kinase PAK 6 (Homo sapiens, UniProt Q9NQU5); assay: Inhibition of PAK6 (unknown origin) using EVPRRKSLVGTPYWM peptide as substrate assessed as inhibition constant in presence of ATP by biochemical assay
Chain of Serine/threonine-protein kinase PAK 6 (Q9NQU5 whole entry, the tested form may be a part): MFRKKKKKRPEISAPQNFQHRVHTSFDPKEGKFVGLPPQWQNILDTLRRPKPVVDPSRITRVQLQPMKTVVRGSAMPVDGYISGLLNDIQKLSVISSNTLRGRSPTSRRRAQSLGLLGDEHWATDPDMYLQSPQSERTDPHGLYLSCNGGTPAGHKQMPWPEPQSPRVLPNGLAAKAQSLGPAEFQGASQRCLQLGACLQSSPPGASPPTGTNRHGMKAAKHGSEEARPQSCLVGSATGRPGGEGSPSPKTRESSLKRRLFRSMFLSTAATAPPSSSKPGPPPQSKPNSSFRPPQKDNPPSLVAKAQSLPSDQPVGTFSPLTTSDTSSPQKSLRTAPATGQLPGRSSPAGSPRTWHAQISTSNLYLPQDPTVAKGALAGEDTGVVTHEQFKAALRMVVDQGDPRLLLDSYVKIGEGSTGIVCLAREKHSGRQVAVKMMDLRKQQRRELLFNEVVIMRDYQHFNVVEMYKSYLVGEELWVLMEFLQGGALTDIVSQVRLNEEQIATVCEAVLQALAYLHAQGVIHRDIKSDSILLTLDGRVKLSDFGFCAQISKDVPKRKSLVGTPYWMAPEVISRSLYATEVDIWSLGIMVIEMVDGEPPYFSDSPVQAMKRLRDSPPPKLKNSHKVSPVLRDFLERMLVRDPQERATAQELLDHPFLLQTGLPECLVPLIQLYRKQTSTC
Summary of the method: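 PAK6 kinase domain activity coupled to NADH oxidation via pyruvate kinase/lactate dehydrogenase (2 mM phosphoenolpyruvate, 0.33 mM NADH, 15 units/mL each PK and LDH) in 50 mM Hepes pH 7.5, 1 mM DTT, 5 mM MgCl2, 0.5 mM peptide 7, 0.072 mM ATP. Initial rates by linear least-squares regression; Ki from competitive or tight-binding inhibition fits.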

[11] = target: Protein kinase C beta type (Homo sapiens, UniProt P05771); assay: Inhibition of human PKCbeta-II in presence of ATP by cellular assay
Chain of Protein kinase C beta type (P05771 whole entry): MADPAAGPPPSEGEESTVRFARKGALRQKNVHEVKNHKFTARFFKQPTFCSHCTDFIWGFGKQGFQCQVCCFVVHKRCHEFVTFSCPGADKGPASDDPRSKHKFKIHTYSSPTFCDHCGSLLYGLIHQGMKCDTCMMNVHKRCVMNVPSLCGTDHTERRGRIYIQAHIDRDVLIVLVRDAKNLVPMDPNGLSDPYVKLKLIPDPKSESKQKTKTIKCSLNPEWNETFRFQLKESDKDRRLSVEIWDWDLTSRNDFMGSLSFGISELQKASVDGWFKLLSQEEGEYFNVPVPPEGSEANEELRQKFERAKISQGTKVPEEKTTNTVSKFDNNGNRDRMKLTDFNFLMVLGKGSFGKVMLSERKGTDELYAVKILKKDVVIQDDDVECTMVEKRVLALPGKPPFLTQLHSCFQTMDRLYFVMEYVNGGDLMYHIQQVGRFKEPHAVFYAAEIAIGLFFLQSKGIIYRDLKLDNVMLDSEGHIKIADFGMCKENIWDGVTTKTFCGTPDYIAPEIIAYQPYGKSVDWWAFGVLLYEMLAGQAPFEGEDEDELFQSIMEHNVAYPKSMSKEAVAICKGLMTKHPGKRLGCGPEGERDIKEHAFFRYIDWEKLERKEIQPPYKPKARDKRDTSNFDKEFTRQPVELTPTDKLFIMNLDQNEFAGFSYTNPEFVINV

T1 sequence (Q04759 whole entry): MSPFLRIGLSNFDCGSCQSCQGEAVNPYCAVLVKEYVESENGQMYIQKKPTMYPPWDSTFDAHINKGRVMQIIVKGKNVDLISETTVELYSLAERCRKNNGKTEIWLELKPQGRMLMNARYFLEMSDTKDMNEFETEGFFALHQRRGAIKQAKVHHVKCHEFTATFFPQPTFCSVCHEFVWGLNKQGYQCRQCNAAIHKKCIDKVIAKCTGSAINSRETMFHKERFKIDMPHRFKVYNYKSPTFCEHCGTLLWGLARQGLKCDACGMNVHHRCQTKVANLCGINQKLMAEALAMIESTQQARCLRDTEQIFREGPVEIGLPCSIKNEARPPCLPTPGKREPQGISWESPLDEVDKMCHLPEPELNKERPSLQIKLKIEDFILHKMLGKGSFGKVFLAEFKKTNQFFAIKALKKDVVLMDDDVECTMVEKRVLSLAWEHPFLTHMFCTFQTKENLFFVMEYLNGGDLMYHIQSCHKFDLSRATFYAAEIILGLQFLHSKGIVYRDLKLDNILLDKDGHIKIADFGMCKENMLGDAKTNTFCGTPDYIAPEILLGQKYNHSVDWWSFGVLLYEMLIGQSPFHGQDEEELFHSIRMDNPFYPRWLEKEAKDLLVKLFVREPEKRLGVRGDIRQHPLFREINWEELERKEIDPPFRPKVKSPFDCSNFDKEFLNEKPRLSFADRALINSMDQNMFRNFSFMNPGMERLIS

pIC50 [1]: 6.25 | pKi [2]: 8.00 | pIC50 (Panc1005): 7.17 | pIC50 (MDA-MB-157): 6.84 | pIC50 (MIA PaCa-2): 7.77 | pIC50 (NCI-H1650): 8.25 | pIC50 (Calu-1): 6.78 | pKi [4]: 7.09 | pIC50 [6]: 7.34 | pIC50 (DLD-1): 5.00 | pIC50 (Caco-2): 5.00 | pIC50 (HCC827): 8.66 | pIC50 [7]: 7.55 | pIC50 [8]: 5.71 | pIC50 [9]: 7.02 | pIC50 (NCI-H1666): 8.20 | pKi [10]: 7.77 | pIC50 [11]: 5.86
Structure (SMILES): Cc1nc(Nc2n[nH]c3c2CN(C(=O)N[C@H](CN(C)C)c2ccccc2)C3(C)C)c2sccc2n1 [PF-03758309]
Activity (HCT-116 [3]): Active | inhibition in vivo at 0.12 mg/kg (HCT-116 [5]): 16%
